In ChEMBL document CHEMBL1147976 (Eur J Med Chem, 2007):

Experiments:
[1] = Binding affinity to DNA by DNA-methyl green bioassay; set-up: species or system Homo sapiens
Procedure, shortened: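 Absorbance at 630 nm read at start and after 24 h dark at room temperature. Readings corrected for initial value, normalized to untreated complex. IC50 = 50% drop in DNA-related absorbance.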

THP-1 = assay: Cytotoxicity against human THP1 cells; format: cell-based
Procedure, shortened: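 Late log-phase human monocytes in RPMI with 10% Alamar Blue and 10% foetal calf serum. Concentration range in duplicate cultures, final DMSO below 5%. Incubated 72 h at 37 C, 5% CO2. Alamar Blue reduction measured as absorbance at 570 and 630 nm. IC50 based on reduction relative to control culture.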

Leishmania infantum [2] = assay: Antipromastigote activity against Leishmania infantum; format: functional, organism-based
Procedure, shortened: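 L. infantum MHOM/FR/78/LEM75 late log-phase promastigotes in phenol-red-free RPMI with 12% foetal calf serum and 10% Alamar Blue. Concentration range added to duplicate cultures, final DMSO below 5%. Incubated 48 h at 25 C. Alamar Blue reduction read by absorbance at 570 and 630 nm. IC50 = concentration giving 50% reduction of Alamar Blue versus control.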

[3] = Toxicity in human macrophages; format: cell-based; conditions: macrophage
Leishmania infantum [4] = assay: Antiamastigote activity against Leishmania infantum; format: functional, organism-based

Row | Compound | IC50 [1] | IC50 (Leishmania infantum [2]) | IC50 (Leishmania infantum [4]) | IC50 (THP-1) | Activity [3]
1 | CC(=O)Nc1ccc2cc3ccc(N)cc3nc2c1 | 59.1 µM | 90.8 µM | – | 4.7 µM | Toxic
2 | CCCC(=O)Nc1ccc2cc3ccc(NC(=O)CCC)cc3nc2c1 | 102 µM | 46.7 µM | 12.8 µM | 18.9 µM | –
3 | COc1ccc(C(=O)Nc2ccc3cc4ccc(NC(C)=O)cc4nc3c2)cc1 | > 250 µM | 86.9 µM | – | 1.76 µM | Toxic
4 | O=C(Nc1ccc2cc3ccc(NC(=O)c4ccccc4)cc3nc2c1)c1ccccc1 | > 250 µM | 4.31 µM | 1.1 µM | 110 µM | –
5 | CC(=O)Nc1ccc2cc3ccc(NC(C)=O)cc3nc2c1 | > 250 µM | 342 µM | 4.5 µM | 738 µM | –
6 | COc1ccc(C(=O)Nc2ccc3cc4ccc(NC(=O)c5ccc(OC)cc5)cc4nc3c2)cc1 | > 250 µM | 4.8 µM | 1.1 µM | 13.4 µM | –
7 | CC(=O)Nc1ccc2cc3ccc(NC(=O)c4ccccc4)cc3nc2c1 | > 250 µM | 186 µM | – | 5.4 µM | Toxic
8 | COc1cccc2c1C(=O)c1c(O)c3c(c(O)c1C2=O)C[C@@](O)(C(=O)CO)C[C@@H]3O[C@H]1C[C@H](N)[C@H](O)[C@H](C)O1 [DOXORUBICIN] | 1.38 µM | – | – | – | –
9 | Nc1ccc2cc3ccc(N)cc3nc2c1 [PROFLAVINE] | > 250 µM | 1.3 µM | 0.12 µM | 2.21 µM | –

Second part, led by results:

Row | IC50 [1] | IC50 (Leishmania infantum [2]) | IC50 (Leishmania infantum [4]) | Compound | IC50 (THP-1) | Activity [3]
10 | > 250 µM | 16.1 µM | 0.8 µM | COc1ccc(C(=O)Nc2ccc3cc4ccc(NC(=O)c5ccc(OC)c(OC)c5)cc4nc3c2)cc1OC | 26.8 µM | –
11 | > 250 µM | 11.5 µM | 2.9 µM | CC(=O)Nc1ccc2cc3ccc(NC(=O)c4ccc(Cl)cc4)cc3nc2c1 | 1.9 µM | –
12 | > 250 µM | 203 µM | 1.3 µM | COc1ccc(C(=O)Nc2ccc3cc4ccc(NC(C)=O)cc4nc3c2)cc1OC | 2.1 µM | –
13 | > 250 µM | 0.11 µM | 0.2 µM | O=C(Nc1ccc2cc3ccc(NC(=O)c4ccc(Cl)cc4)cc3nc2c1)c1ccc(Cl)cc1 | 2.49 µM | –
14 | > 250 µM | 1.7 µM | 0.03 µM | O=C(Nc1ccc2cc3ccc(NC(=O)c4ccc(F)cc4)cc3nc2c1)c1ccc(F)cc1 | 0.77 µM | –
15 | > 250 µM | 133 µM | 0.67 µM | CC(=O)Nc1ccc2cc3ccc(NC(=O)c4ccc(F)cc4)cc3nc2c1 | 1.1 µM | –
16 | 171 µM | 160 µM | 7.7 µM | CCC(=O)Nc1ccc2cc3ccc(NC(=O)CC)cc3nc2c1 | 23.2 µM | –
17 | – | 0.38 µM | 0.14 µM | C[C@@H]1[C@H](O)[C@@H](C)/C=C/C=C/C=C/C=C/C=C/C=C/C=C/[C@H](O[C@@H]2O[C@H](C)[C@@H](O)[C@H](N)[C@@H]2O)C[C@@H]2O[C@](O)(C[C@@H](O)C[C@@H](O)[C@H](O)CC[C@@H](O)C[C@@H](O)CC(=O)O[C@H]1C)C[C@H](O)[C@H]2C(=O)O [AMPHOTERICIN B] | 154 µM | –
